Molecules are shown by their SMILES.

Sequence of Metabotropic glutamate receptor 5 (Rattus norvegicus, UniProt P31424) (P31424 whole entry): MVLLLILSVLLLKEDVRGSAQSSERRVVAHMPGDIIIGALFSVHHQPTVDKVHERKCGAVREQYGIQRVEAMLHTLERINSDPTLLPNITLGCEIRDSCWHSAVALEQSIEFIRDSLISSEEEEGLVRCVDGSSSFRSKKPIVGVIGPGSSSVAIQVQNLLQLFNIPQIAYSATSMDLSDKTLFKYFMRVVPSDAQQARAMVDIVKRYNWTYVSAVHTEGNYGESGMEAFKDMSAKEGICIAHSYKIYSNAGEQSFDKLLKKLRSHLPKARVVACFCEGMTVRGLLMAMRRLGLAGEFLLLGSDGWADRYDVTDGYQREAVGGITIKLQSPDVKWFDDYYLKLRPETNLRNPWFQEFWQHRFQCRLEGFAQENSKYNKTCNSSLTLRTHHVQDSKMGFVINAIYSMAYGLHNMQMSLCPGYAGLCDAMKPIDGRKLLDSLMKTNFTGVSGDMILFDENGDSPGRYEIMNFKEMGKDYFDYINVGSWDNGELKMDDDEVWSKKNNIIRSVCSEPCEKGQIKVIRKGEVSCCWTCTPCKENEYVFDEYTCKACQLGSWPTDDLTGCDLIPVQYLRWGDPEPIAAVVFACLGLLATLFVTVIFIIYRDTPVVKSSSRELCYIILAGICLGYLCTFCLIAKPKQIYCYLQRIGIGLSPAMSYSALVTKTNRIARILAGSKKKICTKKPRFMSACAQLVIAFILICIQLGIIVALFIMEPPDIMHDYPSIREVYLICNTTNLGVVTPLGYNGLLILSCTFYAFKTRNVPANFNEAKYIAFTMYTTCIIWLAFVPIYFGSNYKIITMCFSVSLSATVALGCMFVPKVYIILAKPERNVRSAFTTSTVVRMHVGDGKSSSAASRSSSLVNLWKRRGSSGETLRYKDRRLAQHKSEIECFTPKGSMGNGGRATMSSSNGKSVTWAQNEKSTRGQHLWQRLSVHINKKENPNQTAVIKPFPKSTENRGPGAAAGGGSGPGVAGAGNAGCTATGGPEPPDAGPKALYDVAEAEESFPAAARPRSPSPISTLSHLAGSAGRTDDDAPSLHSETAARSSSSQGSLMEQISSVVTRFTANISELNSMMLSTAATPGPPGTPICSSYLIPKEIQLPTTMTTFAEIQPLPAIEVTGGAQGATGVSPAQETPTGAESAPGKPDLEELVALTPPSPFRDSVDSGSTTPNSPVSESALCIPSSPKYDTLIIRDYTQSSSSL
Sequence of Metabotropic glutamate receptor 5 (Homo sapiens, UniProt P41594) (P41594 whole entry): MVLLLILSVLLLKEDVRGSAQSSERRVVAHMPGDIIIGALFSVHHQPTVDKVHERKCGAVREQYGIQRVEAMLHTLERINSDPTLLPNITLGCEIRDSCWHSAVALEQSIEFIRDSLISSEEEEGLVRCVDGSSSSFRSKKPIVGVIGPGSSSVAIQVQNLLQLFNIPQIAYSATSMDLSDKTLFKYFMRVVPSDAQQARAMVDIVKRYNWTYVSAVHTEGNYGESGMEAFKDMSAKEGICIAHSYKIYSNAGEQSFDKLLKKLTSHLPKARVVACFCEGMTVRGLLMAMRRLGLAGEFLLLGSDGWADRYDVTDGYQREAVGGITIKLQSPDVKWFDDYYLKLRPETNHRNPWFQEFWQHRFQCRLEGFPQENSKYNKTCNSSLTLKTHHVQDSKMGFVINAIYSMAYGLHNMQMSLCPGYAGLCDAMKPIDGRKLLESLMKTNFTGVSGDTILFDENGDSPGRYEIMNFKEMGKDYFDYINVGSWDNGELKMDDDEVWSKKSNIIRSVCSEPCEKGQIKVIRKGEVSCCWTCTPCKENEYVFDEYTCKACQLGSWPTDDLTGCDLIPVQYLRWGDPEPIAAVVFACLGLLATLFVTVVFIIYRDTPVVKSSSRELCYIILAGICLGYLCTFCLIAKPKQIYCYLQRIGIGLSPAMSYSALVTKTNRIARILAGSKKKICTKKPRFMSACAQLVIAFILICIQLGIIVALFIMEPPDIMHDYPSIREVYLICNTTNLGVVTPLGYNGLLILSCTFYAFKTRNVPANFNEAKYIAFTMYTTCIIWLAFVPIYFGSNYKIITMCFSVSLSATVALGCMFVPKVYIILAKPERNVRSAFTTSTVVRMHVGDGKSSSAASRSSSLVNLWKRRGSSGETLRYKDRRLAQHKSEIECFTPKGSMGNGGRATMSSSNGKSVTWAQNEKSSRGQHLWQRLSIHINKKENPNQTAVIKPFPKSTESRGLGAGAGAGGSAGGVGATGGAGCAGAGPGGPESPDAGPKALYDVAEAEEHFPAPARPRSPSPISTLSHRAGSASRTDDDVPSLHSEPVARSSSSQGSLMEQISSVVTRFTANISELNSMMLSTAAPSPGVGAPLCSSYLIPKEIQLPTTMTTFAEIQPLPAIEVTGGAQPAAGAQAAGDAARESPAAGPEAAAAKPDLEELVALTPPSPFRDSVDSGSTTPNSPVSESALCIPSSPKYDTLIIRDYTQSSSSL

One data set addresses Metabotropic glutamate receptor 5 (Rattus norvegicus, UniProt P31424). Briefly: Displacement of [3H]M-MPEP from mGluR5 in Sprague-Dawley rat cerebrocortical membranes after 60 mins.
Details: not given
Regarding `O=S(=O)(c1cc(Cl)cc(Cl)c1)c1cnc2cc(F)ccc2c1-c1cccc(F)c1`, the Ki turned out to be 10.7 nM. This counts as double-digit nanomolar.
Turning to `O=S(=O)(c1cc(F)cc(F)c1)c1cnc2c(F)cccc2c1-c1ccc(F)cc1`, the Ki is 13.3 nM.
In the case of `O=S(=O)(c1cc(F)cc(F)c1)c1cnc2cc(F)ccc2c1-c1cccc(F)c1`, the Ki was 32.6 nM.
Still for that read-out and setting: then `N#Cc1cccc(S(=O)(=O)c2cnc3cc(F)ccc3c2-c2ccc(F)cc2)c1`, with 6.5 nM.
Same read-out and setting: then `O=S(=O)(c1ccc(F)c(F)c1)c1cnc2cc(F)ccc2c1-c1ccc(F)cc1`, with 19.1 nM; and `O=S(=O)(c1ccc(F)c(Cl)c1)c1cnc2cc(F)ccc2c1-c1ccc(Cl)cc1`, with 8.3 nM; and `O=S(=O)(c1ccc(F)c(F)c1)c1cnc2cc(F)ccc2c1-c1ccc(Cl)cc1`, with 17.1 nM.
The same measure, in the same setting: the result for `O=S(=O)(c1ccc(F)cc1)c1cnc2c(F)c(Cl)ccc2c1-c1ccc(Cl)cc1` reads 71.2 nM.

The test system of a further data set is Liver. The data set is described as follows: Intrinsic clearance in rat liver microsomes at 2.5 uM assessed per gram of liver. In kind it is ADME, microsome.
Details: not given
The molecule `O=S(=O)(c1cc(Cl)cc(Cl)c1)c1cnc2cc(F)ccc2c1-c1cccc(F)c1` registered a CLint of 1.53 mL/min/g.
The same measure, in the same setting: then `O=S(=O)(c1cc(F)cc(F)c1)c1cnc2c(F)cccc2c1-c1ccc(F)cc1`, with 0.63 mL/min/g; and `O=S(=O)(c1cc(F)cc(F)c1)c1cnc2cc(F)ccc2c1-c1cccc(F)c1`, with 1.8 mL/min/g.
With `N#Cc1cccc(S(=O)(=O)c2cnc3cc(F)ccc3c2-c2ccc(F)cc2)c1`, the CLint is 0.7 mL/min/g.
Same read-out and setting: then `O=S(=O)(c1ccc(F)c(F)c1)c1cnc2cc(F)ccc2c1-c1ccc(F)cc1`, with 0.67 mL/min/g; and `O=S(=O)(c1ccc(F)c(Cl)c1)c1cnc2cc(F)ccc2c1-c1ccc(Cl)cc1`, with 0.45 mL/min/g.
In turn, `O=S(=O)(c1ccc(F)c(F)c1)c1cnc2cc(F)ccc2c1-c1ccc(Cl)cc1` yielded a CLint of 1.41 mL/min/g.
On the same count and under the same terms, the result for `O=S(=O)(c1ccc(F)cc1)c1cnc2c(F)c(Cl)ccc2c1-c1ccc(Cl)cc1` reads 0.01 mL/min/g.

The next data set relates to Liver. Briefly: Intrinsic clearance in human liver microsomes at 2.5 uM assessed per gram of liver. In kind it is ADME, microsome.
Details: not given
In turn, `O=S(=O)(c1cc(Cl)cc(Cl)c1)c1cnc2cc(F)ccc2c1-c1cccc(F)c1` had a CLint of 0.41 mL/min/g.
The same measure, in the same setting: then `O=S(=O)(c1cc(F)cc(F)c1)c1cnc2c(F)cccc2c1-c1ccc(F)cc1`, with 0.69 mL/min/g; and `O=S(=O)(c1cc(F)cc(F)c1)c1cnc2cc(F)ccc2c1-c1cccc(F)c1`, with 0.06 mL/min/g.
Still for that read-out and setting: then `N#Cc1cccc(S(=O)(=O)c2cnc3cc(F)ccc3c2-c2ccc(F)cc2)c1`, with 0.39 mL/min/g; and `O=S(=O)(c1ccc(F)c(F)c1)c1cnc2cc(F)ccc2c1-c1ccc(F)cc1`, with 0.44 mL/min/g.
On the same count and under the same terms, then `O=S(=O)(c1ccc(F)c(Cl)c1)c1cnc2cc(F)ccc2c1-c1ccc(Cl)cc1`, with 0.39 mL/min/g; and `O=S(=O)(c1ccc(F)c(F)c1)c1cnc2cc(F)ccc2c1-c1ccc(Cl)cc1`, with 0.01 mL/min/g; and `O=S(=O)(c1ccc(F)cc1)c1cnc2c(F)c(Cl)ccc2c1-c1ccc(Cl)cc1`, with 0.01 mL/min/g.

The target of the next data set is Metabotropic glutamate receptor 5 (Rattus norvegicus) (UniProt P31424). Briefly: Displacement of [3H]M-MPEP from rat mGluR5 expressed in rat cerebrocortical membrane at 1 uM after 60 mins relative to control. In kind it is cell membranes.
Sequence of Metabotropic glutamate receptor 5 (Rattus norvegicus) (P31424 21-1203 limits assumed): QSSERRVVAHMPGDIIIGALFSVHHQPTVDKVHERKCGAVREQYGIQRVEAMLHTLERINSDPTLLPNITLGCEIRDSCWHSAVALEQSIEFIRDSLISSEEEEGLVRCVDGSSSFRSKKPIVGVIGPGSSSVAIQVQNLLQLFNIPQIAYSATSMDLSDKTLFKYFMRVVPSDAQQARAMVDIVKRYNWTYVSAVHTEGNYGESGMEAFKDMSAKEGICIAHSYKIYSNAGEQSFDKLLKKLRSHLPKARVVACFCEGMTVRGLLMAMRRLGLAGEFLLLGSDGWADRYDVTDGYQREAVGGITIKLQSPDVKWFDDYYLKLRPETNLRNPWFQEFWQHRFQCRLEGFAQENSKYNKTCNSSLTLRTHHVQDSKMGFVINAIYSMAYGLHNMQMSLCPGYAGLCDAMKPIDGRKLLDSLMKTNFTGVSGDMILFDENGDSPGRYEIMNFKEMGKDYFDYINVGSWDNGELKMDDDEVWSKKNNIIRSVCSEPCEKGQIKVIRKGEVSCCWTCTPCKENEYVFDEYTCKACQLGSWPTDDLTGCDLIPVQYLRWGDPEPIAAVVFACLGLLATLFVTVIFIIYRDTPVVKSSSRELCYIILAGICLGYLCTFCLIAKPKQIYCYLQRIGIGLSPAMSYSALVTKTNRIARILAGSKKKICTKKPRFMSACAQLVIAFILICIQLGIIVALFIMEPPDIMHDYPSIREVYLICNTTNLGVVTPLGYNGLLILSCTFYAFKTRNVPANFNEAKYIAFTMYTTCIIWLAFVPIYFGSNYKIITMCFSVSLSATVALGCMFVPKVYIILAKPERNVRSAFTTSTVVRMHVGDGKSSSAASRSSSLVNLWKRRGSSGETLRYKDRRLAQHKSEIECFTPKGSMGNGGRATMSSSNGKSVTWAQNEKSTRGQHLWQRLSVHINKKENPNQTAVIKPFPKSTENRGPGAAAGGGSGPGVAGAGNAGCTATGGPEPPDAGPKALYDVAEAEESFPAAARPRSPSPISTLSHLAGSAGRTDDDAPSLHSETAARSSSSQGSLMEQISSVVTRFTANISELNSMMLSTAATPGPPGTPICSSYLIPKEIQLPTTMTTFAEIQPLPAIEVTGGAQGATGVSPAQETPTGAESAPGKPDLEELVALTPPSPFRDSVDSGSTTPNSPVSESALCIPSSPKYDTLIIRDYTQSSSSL
Details: not given
Take `O=S(=O)(c1ccc(F)cc1)c1cnc2c(F)c(Cl)ccc2c1-c1ccc(Cl)cc1`: the inhibition was 83.6%.

A further data set has as its target Metabotropic glutamate receptor 5 (Homo sapiens, UniProt P41594). Briefly: Negative allosteric modulation of human mGluR5a expressed in CHO cells assessed as reduction in DHPG-induced cytosolic Ca2+ influx after 10 to 20 mins by fluo-4/AM-dye based fluorometric analysis. Type of data set: functional, cell-based.
Details: not given
Regarding `O=S(=O)(c1cc(Cl)cc(Cl)c1)c1cnc2cc(F)ccc2c1-c1cccc(F)c1`, the half-maximal inhibitory concentration (IC50) was determined as 35 nM.
The same measure, in the same setting: the result for `O=S(=O)(c1cc(F)cc(F)c1)c1cnc2c(F)cccc2c1-c1ccc(F)cc1` reads 12 nM.
The same measure, in the same setting: then `O=S(=O)(c1cc(F)cc(F)c1)c1cnc2cc(F)ccc2c1-c1cccc(F)c1`, with 74 nM; and `N#Cc1cccc(S(=O)(=O)c2cnc3cc(F)ccc3c2-c2ccc(F)cc2)c1`, with 20 nM.
The same measure, in the same setting: the result for `O=S(=O)(c1ccc(F)c(F)c1)c1cnc2cc(F)ccc2c1-c1ccc(F)cc1` reads 43 nM.
Regarding `O=S(=O)(c1ccc(F)c(Cl)c1)c1cnc2cc(F)ccc2c1-c1ccc(Cl)cc1`, the IC50 amounted to 27 nM.
Same read-out and setting: then `O=S(=O)(c1ccc(F)c(F)c1)c1cnc2cc(F)ccc2c1-c1ccc(Cl)cc1`, with 22 nM.

The test system of the next data set is Rattus norvegicus. The data set is described as follows: Anxiolytic activity in ip dosed Wistar rat assessed as increase in water drinking time during punished period administered as suspension by Vogel punished drinking conflict test. To be noted: read-out: MED. In kind it is functional. An outline of the steps:
(§1)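 Vogel punished-drinking test in rats, single i.p. or p.o. dose as suspension in 5% Tween 80; plasma sampled ~45 min after i.p. or ~75 min after p.o. dosing.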
In the case of `O=S(=O)(c1cc(Cl)cc(Cl)c1)c1cnc2cc(F)ccc2c1-c1cccc(F)c1`, the minimal effective dose is 30 mg/kg.
Take `O=S(=O)(c1cc(F)cc(F)c1)c1cnc2c(F)cccc2c1-c1ccc(F)cc1`: the minimal effective dose amounted to 30 mg/kg.
Turning to `O=S(=O)(c1cc(F)cc(F)c1)c1cnc2cc(F)ccc2c1-c1cccc(F)c1`, the minimal effective dose was above 30 mg/kg.
Regarding `N#Cc1cccc(S(=O)(=O)c2cnc3cc(F)ccc3c2-c2ccc(F)cc2)c1`, the minimal effective dose stood at 10 mg/kg.
Still for that read-out and setting: the result for `O=S(=O)(c1ccc(F)c(F)c1)c1cnc2cc(F)ccc2c1-c1ccc(F)cc1` reads above 30 mg/kg.
Turning to `O=S(=O)(c1ccc(F)c(Cl)c1)c1cnc2cc(F)ccc2c1-c1ccc(Cl)cc1`, the minimal effective dose is 30 mg/kg.
Still for that read-out and setting: then `O=S(=O)(c1ccc(F)c(F)c1)c1cnc2cc(F)ccc2c1-c1ccc(Cl)cc1`, with 10 mg/kg.

Tested on in the next data set: not listed separately
Briefly: Plasma concentration in ip dosed Wistar rat at anxiolytic MED administered as suspension after 45 mins during Vogel punished drinking conflict test.
Details: not given
Type of data set: ADME, organism-based. An outline of the steps: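 Vehicle was a suspension containing 5% Tween 80, given i.p. at the Vogel minimum effective dose. Plasma was sampled about 45 min after dosing, right after the Vogel punished drinking test.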
For `O=S(=O)(c1cc(Cl)cc(Cl)c1)c1cnc2cc(F)ccc2c1-c1cccc(F)c1`, the concentration at 0.75 h was found to be 90.6 nM.
Still for that read-out and setting: then `O=S(=O)(c1cc(F)cc(F)c1)c1cnc2c(F)cccc2c1-c1ccc(F)cc1`, with 151 nM; and `N#Cc1cccc(S(=O)(=O)c2cnc3cc(F)ccc3c2-c2ccc(F)cc2)c1`, with 208 nM.
Still for that read-out and setting: then `O=S(=O)(c1ccc(F)c(Cl)c1)c1cnc2cc(F)ccc2c1-c1ccc(Cl)cc1`, with 373 nM.

A further data set has as its system Rattus norvegicus. Briefly: Anxiolytic activity in po dosed Wistar rat assessed as increase in water drinking time during punished period administered as suspension by Vogel punished drinking conflict test. Type of data set: functional. To be noted: read-out: MED. An outline of the steps: as §1
On to `N#Cc1cccc(S(=O)(=O)c2cnc3cc(F)ccc3c2-c2ccc(F)cc2)c1`, for which the minimal effective dose was in the range of 3 to 10 mg/kg.
Take `O=S(=O)(c1ccc(F)c(Cl)c1)c1cnc2cc(F)ccc2c1-c1ccc(Cl)cc1`: the minimal effective dose was 3 to 10 mg/kg.
The same measure, in the same setting: the result for `O=S(=O)(c1ccc(F)c(F)c1)c1cnc2cc(F)ccc2c1-c1ccc(Cl)cc1` reads 10 mg/kg.

The subject of a further data set is Plasma. Briefly: Plasma concentration in Wistar rat at 30 mg/kg, po administered as single dose. Type of data set: ADME, organism-based. To be noted: in vivo.
Consider `N#Cc1cccc(S(=O)(=O)c2cnc3cc(F)ccc3c2-c2ccc(F)cc2)c1`, for which the concentration stood at 1280 nM.
The same measure, in the same setting: then `O=S(=O)(c1ccc(F)c(Cl)c1)c1cnc2cc(F)ccc2c1-c1ccc(Cl)cc1`, with 866 nM.

Another data set relates to Rattus norvegicus. The data set is described as follows: Therapeutic index, ratio of MED for effect on spatial learning performance in po dosed Wistar rat by Morris water maze test to MED for anxiolytic activity in Wistar rat by Vogel punished drinking conflict test.
Details: not given
The method, boiled down:
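Index is the Morris water maze minimum effective dose (oral, given 1 h before the first daily trial, 4 days of 3 trials) divided by the Vogel punished drinking minimum effective dose.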
For the molecule `N#Cc1cccc(S(=O)(=O)c2cnc3cc(F)ccc3c2-c2ccc(F)cc2)c1`, the TI was found to be 10.
Consider `O=S(=O)(c1ccc(F)c(Cl)c1)c1cnc2cc(F)ccc2c1-c1ccc(Cl)cc1`, for which the TI came out at 10.

In a further data set the test system is Rattus norvegicus. Briefly: Therapeutic index, ratio of plasma concentration causing effect on spatial learning performance in po dosed Wistar rat by Morris water maze test to plasma concentration causing anxiolytic activity in Wistar rat by Vogel punished drinking conflict test.
Details: not given
An outline of the steps: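 Index is the plasma level in rats at 30 mg/kg p.o. in the Morris water maze (sampled after the last trial on Day 4) divided by the plasma level at the Vogel minimum effective dose. Vogel plasma was sampled right after the test.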
Turning to `N#Cc1cccc(S(=O)(=O)c2cnc3cc(F)ccc3c2-c2ccc(F)cc2)c1`, the TI result is reported as “<=8.4”.
For `O=S(=O)(c1ccc(F)c(Cl)c1)c1cnc2cc(F)ccc2c1-c1ccc(Cl)cc1`, the TI was 3.9.

The next data set concerns Rattus norvegicus. Briefly: Effect on spatial learning performance in po dosed Wistar rat measured as escape latency dosed 1 hr prior to first daily trial by Morris water maze test. Type of data set: ADME, organism-based. Particulars: in vivo. The method, boiled down: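 Morris water maze with male Harlan-Wistar rats (190–220 g): three trials a day for 4 days, hidden 10 cm platform, video tracking; 30 mg/kg p.o. in Type IV lipid formulation 1 h before first daily trial; plasma taken after last Day 4 trial; 7–17 rats/group.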
Turning to `N#Cc1cccc(S(=O)(=O)c2cnc3cc(F)ccc3c2-c2ccc(F)cc2)c1`, the Activity result is “Toxic”.
With `O=S(=O)(c1ccc(F)c(Cl)c1)c1cnc2cc(F)ccc2c1-c1ccc(Cl)cc1`, the Activity entry is “Toxic”.

Another data set relates to Plasma. Briefly: Plasma concentration in Wistar rat at 30 mg/kg, ip administered as single dose. Type of data set: ADME, organism-based. To be noted: in vivo. The method, boiled down:
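Rats dosed i.p. at 30 mg/kg. Plasma level was taken about 45 min after dosing, at the end of the Vogel session.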
Regarding `O=S(=O)(c1cc(F)cc(F)c1)c1cnc2cc(F)ccc2c1-c1cccc(F)c1`, the concentration amounted to 63 nM.
Still for that read-out and setting: then `O=S(=O)(c1ccc(F)c(F)c1)c1cnc2cc(F)ccc2c1-c1ccc(F)cc1`, with 247 nM.

The record behind these values is ChEMBL document CHEMBL4007421, “Discovery and Preclinical Characterization of 3-((4-(4-Chlorophenyl)-7-fluoroquinoline-3-yl)sulfonyl)benzonitrile, a Novel Non-acetylenic Metabotropic Glutamate Receptor 5 (mGluR5) Negative Allosteric Modulator for Psychiatric Indications” (J Med Chem, 2017).
